Data as given in ChEMBL document CHEMBL1125138, “1,3-Dialkyl-3-acyltriazenes, a novel class of antineoplastic alkylating agents” (J Med Chem, 1990).

Key:
[1] = test system: A498; test: Evaluated for the inhibitory concentration required to cause growth inhibition of A498Rem- renal cell line using the MTT Cytotoxicity Assay; assay type: functional, cell-based; details: Homo sapiens
Procedure, shortened: (§1)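 MTT microculture tetrazolium growth assay on human cell lines and normal fibroblasts. Cells seeded at 1000 cells/well, with compound added 24 h after plating. Cultures then incubated a further 6 days at 37 °C before MTT read-out of growth versus untreated cells.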

[2] = test system: CCD 19Lu; test: Evaluated for the inhibitory concentration required to cause growth inhibition of CCD-19Lu fibroblasts cell line using the MTT Cytotoxicity Assay; assay type: functional, cell-based; details: Homo sapiens; procedure, shortened: as §1
[3] = test system: SK-MEL-5; test: Evaluated for the inhibitory concentration required to cause growth inhibition of SK-MEL-5 melanoma cell line using the MTT Cytotoxicity Assay; assay type: functional, cell-based; details: Homo sapiens; procedure, shortened: as §1
[4] = test system: A 172; test: Evaluated for the inhibitory concentration required to cause growth inhibition of A172Mer- cell line of central nervous system (CNS) using the MTT Cytotoxicity Assay; assay type: functional, cell-based; details: Homo sapiens; procedure, shortened: as §1
[5] = test system: A549; test: Evaluated for the inhibitory concentration required to cause growth inhibition of A549Rem- cell line of lung using the MTT Cytotoxicity Assay; assay type: functional, cell-based; details: Homo sapiens; procedure, shortened: as §1
[6] = test system: NCI-H322M; test: Evaluated for the inhibitory concentration required to cause growth inhibition of H322M cell line of lung using the Microculture Tetrazolium (MTT) Cytotoxicity Assay; assay type: functional, cell-based; details: Homo sapiens; procedure, shortened: as §1
[7] = test system: DOD-1; test: Evaluated for the inhibitory concentration required to cause growth inhibition of DOD-1 breast cell line using the MTT Cytotoxicity Assay; assay type: functional, cell-based; details: Homo sapiens; procedure, shortened: as §1
[8] = test system: TE-671; test: Evaluated for the inhibitory concentration required to cause growth inhibition of TE-671 cell line of central nervous system (CNS)using the MTT Cytotoxicity Assay; assay type: functional, cell-based; details: Homo sapiens; procedure, shortened: as §1
[9] = test system: U-251; test: Evaluated for the inhibitory concentration required to cause growth inhibition of U251 cell line of central nervous system (CNS) using the MTT Cytotoxicity Assay; assay type: functional, cell-based; details: Homo sapiens
Procedure, shortened: (§2)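 MTT cell-growth assay in human cell lines: cells harvested and seeded at 1000 cells/well in 96-well plates. Compound added after 24 h, then cultures incubated a further 6 days at 37 °C. Growth measured with and without agent.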

[10] = test system: A704; test: Evaluated for the inhibitory concentration required to cause growth inhibition of A704Rem- renal cell line using the MTT Cytotoxicity Assay; assay type: functional, cell-based; details: Homo sapiens; procedure, shortened: as §1
[11] = test system: NCI-H522 (Homo sapiens); test: Evaluated for the inhibitory concentration required to cause growth inhibition of H522 cell line of lung using the Microculture Tetrazolium (MTT) Cytotoxicity Assay
[12] = test system: NCI-H125; test: Evaluated for the inhibitory concentration required to cause growth inhibition of H125 cell line of lung using the Microculture Tetrazolium (MTT) Cytotoxicity Assay; assay type: functional, cell-based; details: Homo sapiens; procedure, shortened: as §1
[13] = test system: OVCAR-3; test: Evaluated for the inhibitory concentration required to cause growth inhibition of OVCAR-3 ovarian cell line using the MTT Cytotoxicity Assay; assay type: functional, cell-based; details: Homo sapiens; procedure, shortened: as §1
[14] = test system: OVCAR-4; test: Evaluated for the inhibitory concentration required to cause growth inhibition of OVCAR-4 ovarian cell line using the MTT Cytotoxicity Assay; assay type: functional, cell-based; details: Homo sapiens; procedure, shortened: as §1
[15] = test system: NCI-H358; test: Evaluated for the inhibitory concentration required to cause growth inhibition of H358M cell line of lung using the Microculture Tetrazolium (MTT) Cytotoxicity Assay; assay type: functional, cell-based; details: Homo sapiens; procedure, shortened: as §1
[16] = test system: NCI-H23; test: Evaluated for the inhibitory concentration required to cause growth inhibition of H23 cell line of lung using the Microculture Tetrazolium (MTT) Cytotoxicity Assay; assay type: functional, cell-based; details: Homo sapiens; procedure, shortened: as §1
[17] = test system: Malme-3M; test: Evaluated for the inhibitory concentration required to cause growth inhibition of MALME-3M melanoma cell line using the MTT Cytotoxicity Assay; assay type: functional, cell-based; details: Homo sapiens; procedure, shortened: as §1
[18] = test system: NCI-H460; test: Evaluated for the inhibitory concentration required to cause growth inhibition of H460 cell line of lung using the Microculture Tetrazolium (MTT) Cytotoxicity Assay; assay type: functional, cell-based; details: Homo sapiens; procedure, shortened: as §1
[19] = test system: LOX IMVI; test: Evaluated for the inhibitory concentration required to cause growth inhibition of LOX melanoma cell line using the MTT Cytotoxicity Assay; assay type: functional, cell-based; details: Homo sapiens; procedure, shortened: as §1
[20] = test system: MCF7; test: Evaluated for the inhibitory concentration required to cause growth inhibition of MCF-7 breast cell line using the MTT Cytotoxicity Assay; assay type: functional, cell-based; details: Homo sapiens; procedure, shortened: as §1
[21] = test system: A-427; test: Evaluated for the inhibitory concentration required to cause growth inhibition of A427Mer- cell line of lung using the MTT Cytotoxicity Assay; assay type: functional, cell-based; details: Homo sapiens; procedure, shortened: as §1
[22] = test system: NCI/ADR-RES; test: Evaluated for the inhibitory concentration required to cause growth inhibition of MCF-7ADR breast cell line using the MTT Cytotoxicity Assay; assay type: functional, cell-based; details: Homo sapiens; procedure, shortened: as §1
[23] = test system: A673; test: Evaluated for the inhibitory concentration required to cause growth inhibition of A673Mer+ sarcoma cell line using the MTT Cytotoxicity Assay; assay type: functional, cell-based; details: Homo sapiens; procedure, shortened: as §1
[24] = test system: HOS-TE85; test: Evaluated for the inhibitory concentration required to cause growth inhibition of TE85Mer+ sarcoma cell line using the MTT Cytotoxicity Assay; assay type: functional, cell-based; details: Homo sapiens; procedure, shortened: as §1
[25] = test system: MAR BEL fibroblasts cell line; test: Evaluated for the inhibitory concentration required to cause growth inhibition of MAR BEL fibroblasts cell line using the MTT Cytotoxicity Assay; assay type: functional, cell-based; details: Homo sapiens; procedure, shortened: as §1
[26] = test system: RPMI-7951; test: Evaluated for the inhibitory concentration required to cause growth inhibition of RPMI7951 melanoma cell line using the MTT Cytotoxicity Assay; assay type: functional, cell-based; details: Homo sapiens; procedure, shortened: as §1
[27] = test system: WiDr; test: Evaluated for the inhibitory concentration required to cause growth inhibition of WiDR colon cell line using the MTT Cytotoxicity Assay; assay type: functional, cell-based; details: Homo sapiens; procedure, shortened: as §2

| Compound | IC50 [1] [µM] | IC50 [2] [µM] | IC50 [3] [µM] | IC50 [5] [µM] | IC50 [6] [µM] | IC50 [7] [µM] | IC50 [8] [µM] | IC50 [9] [µM] | IC50 [10] [µM] | IC50 [11] [µM] | IC50 [12] [µM] | IC50 [13] [µM] | IC50 [14] [µM] | IC50 [15] [µM] | IC50 [16] [µM] | IC50 [17] [µM] | IC50 [18] [µM] | IC50 [19] [µM] | IC50 [20] [µM] | IC50 [21] [µM] | other results |
| --- | --- | --- | --- | --- | --- | --- | --- | --- | --- | --- | --- | --- | --- | --- | --- | --- | --- | --- | --- | --- | --- |
| O=NN(CCCl)C(=O)NCCCl [CARMUSTINE] | 110 | 300 | 27 | 90 | 60 | 37 | 25 | 15 | 125 | 20 | 9 | 15 | 18 | 98 | 5 | 20 | 80 | 7 | 4.5 | 8 | IC50 [4]: 18 µM; IC50 [22]: 20 µM |
| C/N=N\N(C)C(C)=O | 48 | 77 | 37 | 55 | 55 | 60 | 7 | 42 | 55 | 30 | 53 | 55 | 45 | 100 | 42 | 25 | 75 | 30 | 37 | 11 | IC50 [23]: 65 µM; IC50 [24]: 40 µM; IC50 [25]: 80 µM; IC50 [26]: 60 µM; IC50 [27]: 40 µM; IC50 [22]: 40 µM |
